Experimental data taken from ChEMBL document CHEMBL2385039 (Bioorg Med Chem, 2013).

How the values were obtained:
[1] = system: HEK293; assay: Inhibition of mouse GAT4 expressed in HEK cells assessed as remaining [3H]-GABA uptake at 100 uM after 25 mins by liquid scintillation counting analysis relative to control; type: cell-based
Method in brief: (§1)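 The assay used the standardized [³H]GABA uptake format in HEK lines, each stably expressing one murine GAT subtype (mGAT1, mGAT2, mGAT3 or mGAT4). The value is the remaining [³H]GABA uptake with 100 μM test compound present.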

[2] = system: Betaine/GABA transporter BGT1 (mGAT2, slc6a12, Mus musculus); assay: Inhibition of mouse GAT2 expressed in HEK cells assessed as remaining [3H]-GABA uptake at 100 uM after 25 mins by liquid scintillation counting analysis relative to control; details: HEK293
[3] = molecular target: Sodium- and chloride-dependent GABA transporter 1 (Mus musculus, UniProt P31648); type: cell-based, HEK293
[4] = system: GABA transporter 3 (mGAT3, slc6a13, Mus musculus); assay: Inhibition of mouse GAT3 expressed in HEK cells assessed as remaining [3H]-GABA uptake at 100 uM after 25 mins by liquid scintillation counting analysis relative to control; details: HEK293
[5] = cells; type: cell-based; details: HEK293
[6] = molecular target: Sodium- and chloride-dependent GABA transporter 1 (Mus musculus) (UniProt P31648); assay: Inhibition of mouse GAT1 expressed in HEK cells assessed as remaining [3H]-GABA uptake at 100 uM after 25 mins by liquid scintillation counting analysis relative to control; type: cell-based; details: HEK293; method in brief: as §1

In the case of `O=C(c1ccccc1F)c1ccc(F)cc1/C=C/OCCN1CCCC(C(=O)O)C1` (configuration not stated), the Activity [1] is reported as 52.1%, the Activity [2] is reported as 68.6% and the IC50 [3] is reported as 8.13 µM. It also gave an Activity [4] of 57.6%.
Work on `Cc1ccsc1C(=CCCN1CCC[C@@H](C(=O)O)C1)c1sccc1C` yielded an Activity [1] of 73.4%.
Work on `O=C(O)[C@@H]1CCCN(CCOCCc2ccccc2Cc2ccccc2)C1` yielded an IC50 [3] of 0.1 µM.
In the case of `O=C(c1cccc(F)c1)c1ccc(F)cc1/C=C/OCCN1CCCC(C(=O)O)C1` (configuration not stated), the IC50 [5] is reported as 200 µM and the IC50 [3] is reported as 29.5 µM.
For `O=C(O)C1CCCN(CCO/C=C/c2ccc(F)cc2Cc2ccc(F)cc2)C1` (configuration not stated), the Activity [1] was 63.7%, the Activity [2] was 71.6% and the IC50 [3] was 4.57 µM. For the same compound, the Activity [4] was 49.3%.
Compound `O=C(O)C1CCCN(CCO/C=C/c2ccccc2Cc2ccccc2)C1` (configuration not stated) has an IC50 [5] of 31.6 µM, an Activity [2] of 60.2% and an IC50 [3] of 4.17 µM.
For `O=C(c1ccc(F)cc1)c1cc(F)ccc1/C=C\OCCN1CCCC(C(=O)O)C1` (configuration not stated), the Activity [1] was 44.8%, the Activity [2] was 73% and the IC50 [3] was 0.339 µM. The Activity [4] was 59.8%.
`O=C(c1cccc(F)c1)c1cc(F)ccc1/C=C/OCCN1CCCC(C(=O)O)C1` (configuration not stated) showed an Activity [1] of 67.6%, an Activity [2] of 62.9% and an Activity [6] of 67.5%. The Activity [4] was 51.5%.
With `O=C(O)C1CCCN(CCO/C=C\c2cc(F)ccc2Cc2cccc(F)c2)C1` (configuration not stated) the Activity [1] was 56%, the Activity [2] was 60.3% and the IC50 [3] was 0.302 µM.
`O=C(O)C1CCCN(CCO/C=C\c2ccc(F)cc2Cc2ccc(F)cc2)C1` (configuration not stated) gave an IC50 [5] of 25.7 µM, an Activity [2] of 64.8% and an IC50 [3] of 1.17 µM.
With `O=C(c1ccc(F)cc1)c1ccc(F)cc1/C=C\OCCN1CCCC(C(=O)O)C1` (configuration not stated) the Activity [1] was 82.2%, the Activity [2] was 70.2% and the IC50 [3] was 7.59 µM. It also gave an Activity [4] of 79.5%.
With `O=C(O)C1CCCN(CCO/C=C/c2cc(F)ccc2Cc2ccc(F)cc2)C1` (configuration not stated) the IC50 [5] was 93.3 µM, the Activity [2] was 58.1% and the IC50 [3] was 8.91 µM. It also gave an Activity [4] of 62%.
In the case of `O=C(c1ccc(F)cc1)c1cc(F)ccc1/C=C/OCCN1CCCC(C(=O)O)C1` (configuration not stated), the Activity [1] is reported as 72.7%, the Activity [2] is reported as 71.4% and the IC50 [3] is reported as 1.86 µM. It also gave an Activity [4] of 68.8%.
Compound `O=C(O)C1CCCN(CCO/C=C/c2cc(F)ccc2Cc2ccccc2F)C1` (configuration not stated) has an Activity [1] of 53.8%, an Activity [2] of 47.8% and an IC50 [3] of 10.2 µM. It also gave an Activity [4] of 83.7%.
Work on `O=C(c1ccccc1F)c1cc(F)ccc1/C=C/OCCN1CCCC(C(=O)O)C1` (configuration not stated) yielded an IC50 [5] of 67.6 µM and an IC50 [3] of 10.7 µM.
`O=C(c1cccc(F)c1)c1ccc(F)cc1/C=C\OCCN1CCCC(C(=O)O)C1` (configuration not stated) gave an Activity [1] of 52.1%, an Activity [2] of 96.1% and an IC50 [3] of 2.63 µM. The Activity [4] was 83.6%.
`O=C(O)C1CCCN(CCO/C=C\c2ccccc2Cc2ccccc2)C1` (configuration not stated) showed an Activity [1] of 66%, an Activity [2] of 68.6% and an IC50 [3] of 0.398 µM. For the same compound, the Activity [4] was 56%.
Work on `Cc1ccsc1C(=COCCN1CCC[C@@H](C(=O)O)C1)c1sccc1C` yielded an IC50 [3] of 0.0141 µM.
`O=C(O)C1CCCN(CCO/C=C\c2ccc(F)cc2Cc2ccccc2F)C1` (configuration not stated) showed an IC50 [5] of 60.3 µM, an Activity [2] of 80.1% and an IC50 [3] of 0.631 µM.
Compound `O=C(c1cccc(F)c1)c1cc(F)ccc1/C=C\OCCN1CCCC(C(=O)O)C1` (configuration not stated) has an Activity [1] of 45.2%, an Activity [2] of 56.9% and an IC50 [3] of 0.794 µM. The Activity [4] was 52.7%.
Compound `O=C(c1ccccc1)c1ccccc1/C=C/OCCN1CCCC(C(=O)O)C1` (configuration not stated) has an Activity [1] of 79.8%, an Activity [2] of 67.5% and an IC50 [3] of 25.1 µM. It also gave an Activity [4] of 55.9%.
`O=C(c1ccccc1)c1ccccc1/C=C\OCCN1CCCC(C(=O)O)C1` (configuration not stated) showed an Activity [1] of 72.4%, an Activity [2] of 72.3% and an IC50 [3] of 7.08 µM. The Activity [4] was 59.8%.
With `O=C(O)C1CCCN(CCO/C=C/c2ccc(F)cc2Cc2ccccc2F)C1` (configuration not stated) the IC50 [5] was 58.9 µM, the Activity [2] was 57.5% and the IC50 [3] was 2.69 µM. It also gave an Activity [4] of 80.1%.
`O=C(c1ccc(F)cc1)c1ccc(F)cc1/C=C/OCCN1CCCC(C(=O)O)C1` (configuration not stated) gave an Activity [1] of 94.3%, an Activity [2] of 61.2% and an IC50 [3] of 20.9 µM. For the same compound, the Activity [4] was 97.7%.
In the case of `O=C(O)C1CCCN(CCO/C=C\c2cc(F)ccc2Cc2ccc(F)cc2)C1` (configuration not stated), the Activity [1] is reported as 50.3% and the IC50 [3] is reported as 1.1 µM.
For `O=C(O)[C@@H]1CCCN(CCC=C(c2ccccc2)c2ccccc2)C1`, the IC50 [5] was 275 µM and the IC50 [3] was 0.692 µM.
For `O=C(O)C1CCCN(CCO/C=C/c2cc(F)ccc2Cc2cccc(F)c2)C1` (configuration not stated), the Activity [1] was 51.8%, the Activity [2] was 70.5% and the IC50 [3] was 6.76 µM. For the same compound, the Activity [4] was 59.3%.
Compound `O=C(c1ccccc1F)c1ccc(F)cc1/C=C\OCCN1CCCC(C(=O)O)C1` (configuration not stated) has an Activity [1] of 86.3%, an Activity [2] of 74.5% and an IC50 [3] of 3.02 µM. The Activity [4] was 83.2%.
`O=C(c1ccccc1F)c1cc(F)ccc1/C=C\OCCN1CCCC(C(=O)O)C1` (configuration not stated) gave an Activity [1] of 45.1%, an IC50 [3] of 0.759 µM and an Activity [4] of 43.5%.
For `O=C(O)C1CCCN(CCO/C=C\c2cc(F)ccc2Cc2ccccc2F)C1` (configuration not stated), the IC50 [5] was 49 µM, the Activity [2] was 71.1% and the IC50 [3] was 0.302 µM.
